According to ChEMBL document CHEMBL2321820, “Discovery of HSD-621 as a Potential Agent for the Treatment of Type 2 Diabetes” (ACS Med Chem Lett, 2013):

Tests used:
[1] = Volume of distribution at steady state in Beagle dog at 2 mg/kg, iv; type: ADME, organism-based, Canis lupus familiaris; design: dose 2 mg/kg, route intravenous; details: in vivo, read-out: Vdss
Outline: (§1)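 Male dogs were given 2 mg/kg intravenously in 50% DMSO/50% PEG200.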

[2] = Oral bioavailability in Sprague-Dawley rat at 10 mg/kg; type: ADME, organism-based; details: in vivo
Outline: (§2)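 SD rats received 2 mg/kg iv in 50% DMSO/50% PEG200, or 10 mg/kg po in 2% Tween/0.5% methyl cellulose in water. PK parameters come from each route.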

[3] = Half life in human liver microsomes; type: ADME, Microsome
Mus musculus [4] = organism: Mus musculus; assay: Toxicity in C57B6 DIO mouse assessed as elevation of aspartate aminotransferase at 0.3 mg/g of food after 31 days; type: organism-based; details: in vivo, po, 744 h
Mus musculus [5] = organism: Mus musculus; assay: Toxicity in C57B6 DIO mouse assessed as reduction of food intake at 0.3 mg/g of food after 31 days; type: organism-based; details: in vivo, po, 744 h
[6] = Clearance in Sprague-Dawley rat at 2 mg/kg, iv; type: ADME, organism-based; design: dose 2 mg/kg, route intravenous; details: in vivo; outline: as §2
[7] = Oral bioavailability in C57B6 mouse at 10 mg/kg; type: ADME, organism-based; details: in vivo
Outline: (§3)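 Male C57B6 mice. IV dose of 2 mg/kg in 50% DMSO/50% PEG200. Oral dose of 10 mg/kg in 2% Tween/0.5% methyl cellulose in water. Values are PK parameters from the iv and po arms.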

[8] = target: T1, 11-beta-hydroxysteroid dehydrogenase 1 (Mus musculus, UniProt P50172); assay: Inhibition of mouse 11beta-HSD1 expressed in CHO cells […] incubated for 30 mins prior to substrate addition measured after 120 mins by chemiluminescence assay; type: cell-based
Outline: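 Cell-based assay run in duplicate. Compounds were tested as 11-point 2-fold dilutions, and IC50 was derived. Lower assay threshold was 10 nM.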

[9] = target: 11-beta-hydroxysteroid dehydrogenase 1 (Homo sapiens, UniProt P28845); assay: Inhibition of human 11beta-HSD1 expressed in CHO cells using cortisone as substrate incubated for 30 mins prior to substrate addition measured after 120 mins by chemiluminescence assay
[10] = Half life in Sprague-Dawley rat at 10 mg/kg, po; type: ADME, organism-based; design: dose 10 mg/kg, route oral; details: in vivo; outline: as §2
[11] = Half life in Beagle dog at 5 mg/kg, po; details: in vivo
[12] = target: T2, Peroxisome proliferator-activated receptor delta (Homo sapiens, UniProt Q03181); assay: Inhibition of PPARbeta (unknown origin)
T2 sequence (Q03181 whole entry): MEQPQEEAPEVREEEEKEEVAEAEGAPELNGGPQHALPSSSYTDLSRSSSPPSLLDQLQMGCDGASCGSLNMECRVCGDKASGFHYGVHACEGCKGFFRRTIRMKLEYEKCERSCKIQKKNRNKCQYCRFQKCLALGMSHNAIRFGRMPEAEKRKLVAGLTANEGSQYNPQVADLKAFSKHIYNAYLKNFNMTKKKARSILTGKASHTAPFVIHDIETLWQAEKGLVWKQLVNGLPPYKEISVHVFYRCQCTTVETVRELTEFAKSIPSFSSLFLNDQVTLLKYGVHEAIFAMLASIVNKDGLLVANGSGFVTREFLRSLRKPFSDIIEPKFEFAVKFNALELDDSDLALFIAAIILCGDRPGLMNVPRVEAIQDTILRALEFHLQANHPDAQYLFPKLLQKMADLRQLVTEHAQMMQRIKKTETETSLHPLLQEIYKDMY

Rattus norvegicus = assay: Toxicity in rat at 200 to 2000 mg/kg; type: organism-based; design: dose 200-2000 mg/kg; details: in vivo
Outline: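 14-day safety assessment and metabolism study in rats at 200, 600 and 2000 mg/kg.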

[13] = Half life in C57B6 mouse at 2 mg/kg, iv; type: ADME, organism-based; design: dose 2 mg/kg, route intravenous; details: in vivo; outline: as §3
[14] = target: T1, 11-beta-hydroxysteroid dehydrogenase 1; assay: Inhibition of mouse 11beta-HSD1 expressed in CHO cells […] incubated for 30 mins prior to substrate addition measured after 120 mins by chemiluminescence assay in presence of 10% human serum; type: cell-based
Outline: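 Cell-based assay with 10% (v/v) human serum in the culture medium. Run in duplicate, with 11-point 2-fold dilutions giving the IC50. Lower threshold was 10 nM.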

[15] = Cmax in Sprague-Dawley rat at 10 mg/kg, po; type: ADME, organism-based; design: dose 10 mg/kg, route oral; details: in vivo; outline: as §2
[16] = Volume of distribution at steady state in C57B6 mouse at 2 mg/kg, iv; type: ADME, organism-based; design: dose 2 mg/kg, route intravenous; details: in vivo, read-out: Vdss; outline: as §3
Mus musculus [17] = organism: Mus musculus; assay: Toxicity in C57B6 DIO mouse assessed as body weight change at 0.3 mg/g of food after 31 days relative to untreated control; type: organism-based; details: in vivo, po, 744 h
[18] = Clearance in Beagle dog at 2 mg/kg, iv; type: ADME, organism-based, Canis lupus familiaris; design: dose 2 mg/kg, route intravenous; details: in vivo; outline: as §1
[19] = Tmax in Sprague-Dawley rat at 10 mg/kg, po; type: ADME, organism-based; design: dose 10 mg/kg, route oral; details: in vivo; outline: as §2
[20] = AUC in C57B6 mouse at 2 mg/kg, iv; type: ADME, organism-based; design: dose 2 mg/kg, route intravenous; details: plasma; outline: as §3
[21] = AUC in Beagle dog at 5 mg/kg, po; details: plasma
[22] = Half life in rat liver microsomes; type: ADME, Microsome
[23] = Half life in mouse liver microsomes; type: ADME, Microsome
Mus musculus [24] = organism: Mus musculus; assay: Toxicity in C57B6 DIO mouse assessed as elevation of alanine aminotransferase at 0.3 mg/g of food after 31 days; type: organism-based; details: in vivo, po, 744 h
[25] = Half life in C57B6 mouse at 10 mg/kg, po; type: ADME, organism-based; design: dose 10 mg/kg, route oral; details: in vivo; outline: as §3
[26] = AUC in C57B6 mouse at 10 mg/kg, po; type: ADME, organism-based; design: dose 10 mg/kg, route oral; details: plasma; outline: as §3
[27] = target: T3, Peroxisome proliferator-activated receptor alpha (Homo sapiens, UniProt Q07869); assay: Inhibition of PPARalpha (unknown origin)
T3 sequence (Q07869 whole entry): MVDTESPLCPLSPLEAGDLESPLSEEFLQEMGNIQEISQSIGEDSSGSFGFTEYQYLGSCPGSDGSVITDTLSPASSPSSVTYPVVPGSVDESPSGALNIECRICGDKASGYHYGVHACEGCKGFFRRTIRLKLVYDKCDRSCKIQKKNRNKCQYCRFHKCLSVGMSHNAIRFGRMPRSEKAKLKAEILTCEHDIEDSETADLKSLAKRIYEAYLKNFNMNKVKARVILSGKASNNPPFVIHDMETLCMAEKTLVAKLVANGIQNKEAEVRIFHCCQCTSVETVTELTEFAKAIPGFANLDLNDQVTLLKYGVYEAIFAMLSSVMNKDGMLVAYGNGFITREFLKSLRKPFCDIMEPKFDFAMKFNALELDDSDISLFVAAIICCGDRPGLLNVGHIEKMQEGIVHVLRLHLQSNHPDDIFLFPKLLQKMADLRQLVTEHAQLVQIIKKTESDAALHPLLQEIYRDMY

T1 sequence (P50172 whole entry): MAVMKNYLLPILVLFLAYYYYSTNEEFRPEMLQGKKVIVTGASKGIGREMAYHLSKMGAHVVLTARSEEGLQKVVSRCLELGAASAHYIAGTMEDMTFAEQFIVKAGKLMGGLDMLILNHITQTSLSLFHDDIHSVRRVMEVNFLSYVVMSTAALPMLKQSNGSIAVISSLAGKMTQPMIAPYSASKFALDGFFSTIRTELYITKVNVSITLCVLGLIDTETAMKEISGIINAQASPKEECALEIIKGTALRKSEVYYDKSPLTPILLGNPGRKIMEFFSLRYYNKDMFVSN
Chain of 11-beta-hydroxysteroid dehydrogenase 1 (Homo sapiens, UniProt P28845) (P28845 whole entry): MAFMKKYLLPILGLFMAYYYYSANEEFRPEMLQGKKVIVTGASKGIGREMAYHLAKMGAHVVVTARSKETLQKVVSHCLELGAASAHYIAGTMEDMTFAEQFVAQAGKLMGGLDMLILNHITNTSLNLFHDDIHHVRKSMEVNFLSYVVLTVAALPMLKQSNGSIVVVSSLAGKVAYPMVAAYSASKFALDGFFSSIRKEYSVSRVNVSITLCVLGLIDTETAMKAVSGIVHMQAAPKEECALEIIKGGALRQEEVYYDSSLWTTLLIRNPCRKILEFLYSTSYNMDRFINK

In the case of `C[C@@H]1CN(c2ccc(F)cc2C(F)(F)F)CCN1S(=O)(=O)c1ccc([C@@](O)(C(N)=O)C(F)(F)F)s1`, the Vd [1] is reported as 1.8 L/kg, the bioavailability [2] is reported as 61% and the half-life [3] is reported as > 0.5 h. For the same compound, the Activity (Mus musculus [4]) was “Non-toxic”, the Activity (Mus musculus [5]) was “Non-toxic” and the clearance [6] was 8 mL/min/kg. The bioavailability [7] was 67%, the IC50 [8] was 10 nM and the IC50 [9] was 10 nM. The half-life [10] was 3.3 h, the half-life [11] was 17.2 h and the IC50 [12] was > 100000 nM. For the same compound, the Activity (Rattus norvegicus) was “Non-toxic”, the half-life [13] was 6.1 h and the IC50 [14] was 10 nM. The Cmax [15] was 656 ng/mL, the Vd [16] was 4.2 L/kg and the Activity (Mus musculus [17]) was “Non-toxic”. The clearance [18] was 1 mL/min/kg, the Tmax [19] was 1.8 h and the AUC [20] was 3600 ng·h/mL. The AUC [21] was 43500 ng·h/mL, the half-life [22] was > 0.5 h and the half-life [23] was > 0.5 h. For the same compound, the Activity (Mus musculus [24]) was “Non-toxic”, the half-life [25] was 4.8 h and the AUC [26] was 11700 ng·h/mL. The IC50 [27] was > 100000 nM.
